Active and inactive are the calls of the source. No cut-off for these calls is given here.
Key:
[1] = system: HEK293; assay: Inhibition of Wnt/beta-catenin in HEK293 cells assessed as inhibition of Wnt3A-stimulated TOPFlash activity after 8 hrs; assay type: cell-based; settings: Homo sapiens, HEK293, 8 h
How it was run: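 HEK293 cells stably carrying p8xTOPFlash and Renilla pRL-TK, seeded at 100% confluency. Cells given Wnt-3A conditioned medium (from L Wnt-3A cells) containing compound (0.04–10 μM) or DMSO for 8 h. Lysed and read by dual luciferase, firefly normalized to Renilla, Wnt3A+DMSO = 100%. IC50 fit, mean ± SEM, n ≥ 2.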

[2] = system: U2OS; assay: Inhibition of Wnt/beta-catenin in human U2OS cells assessed as internalization of frizzled-GFP at 12.5 uM after 6 hrs by confocal microscopic analysis; assay type: cell-based
How it was run: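 U2OS cells stably expressing Frizzled1-GFP, plated 24 h, then exposed to 12.5 μM compound or DMSO for 6 h at 37 °C. Fixed with 4% paraformaldehyde and imaged by confocal microscopy (488 nm excitation). Punctate scored blind twice on a 0–5 scale against DMSO control.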

[3] = system: HCT-116; assay: Cytotoxicity against human HCT116 cells assessed as growth inhibition after 72 hrs by MTS assay; assay type: functional, cell-based; settings: HCT-116, 72 h
How it was run: (§1)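 HCT116 colon cancer cells seeded at 5000 cells/well, exposed to compound at 0.04–10 μM for 72 h, then read by colorimetric MTS. Viability normalized to DMSO set at 100%. IC50 from curve fit, mean ± SEM, n = 3.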

[4] = system: Mus musculus; assay: Half life in CD1 mouse assessed as niclosamide at 200 mg/kg, po measured for 45 to 240 mins; assay type: ADME, organism-based; settings: in vivo
How it was run: (§2)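 CD1 mice given prodrug orally as a solution in corn oil (20 mg/ml) at 200 mg/kg. Niclosamide in plasma quantified by LC/MS–MS, reported as ng/mL, mean ± SEM.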

[5] = system: Mus musculus; assay: Toxicity in NOD/SCID mouse assessed as change in body weight at 200 mg/kg, po administered 6 days a week for 3 weeks; assay type: organism-based; settings: in vivo
How it was run: (§3)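 NOD/SCID mice dosed orally with 200 mg/kg in corn oil, or corn oil vehicle, 6 days a week for 3 weeks. Observed throughout for side effects and behavior. Body weight taken on the first dosing day (week 0) and on the day after the last dose (week 3).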

[6] = system: Mus musculus; assay: Tlast in CD1 mouse assessed as niclosamide at 200 mg/kg, po; assay type: ADME, organism-based; settings: in vivo; how it was run: as §2
[7] = system: Mus musculus; assay: Clast in CD1 mouse assessed as niclosamide at 200 mg/kg, po; assay type: ADME, organism-based; settings: in vivo; how it was run: as §2
[8] = system: Plasma; assay: Drug metabolism in CD1 mouse plasma assessed as niclosamide production at 200 mg/kg, po measured for 24 hrs by LC/MS-MS analysis; assay type: ADME, organism-based; settings: in vivo; how it was run: as §2
[9] = system: Mus musculus; assay: Cmax in CD1 mouse assessed as niclosamide at 200 mg/kg, po; assay type: ADME, organism-based; set-up: dose 200 mg/kg, route oral; settings: in vivo; how it was run: as §2
[10] = system: Mus musculus; assay: Tmax in CD1 mouse assessed as niclosamide at 200 mg/kg, po; assay type: ADME, organism-based; settings: in vivo; how it was run: as §2
[11] = system: Mus musculus; assay: AUClast in CD1 mouse assessed as niclosamide at 200 mg/kg, po; assay type: ADME, organism-based; set-up: dose 200 mg/kg, route oral, time 0 - last; settings: in vivo; how it was run: as §2
[12] = system: Mus musculus; assay: Half life in CD1 mouse assessed as niclosamide at 200 mg/kg, po measured for 24 to 48 hrs; assay type: ADME, organism-based; settings: in vivo; how it was run: as §2
[13] = system: Mus musculus; assay: Toxicity in NOD/SCID mouse assessed as change in behavior at 200 mg/kg, po administered 6 days a week for 3 weeks; assay type: organism-based; settings: in vivo; how it was run: as §3
[14] = Oral bioavailability in Sprague-Dawley rat at 5 mg/kg; assay type: ADME, organism-based; settings: in vivo
[15] = Volume of distribution at steady state in Sprague-Dawley rat at 2 mg/kg, iv; assay type: ADME, organism-based; settings: in vivo
[16] = Half life in Sprague-Dawley rat at 2 mg/kg, iv; assay type: ADME, organism-based; settings: in vivo
[17] = Total clearance in Sprague-Dawley rat at 2 mg/kg, iv; assay type: ADME, organism-based; settings: in vivo
[18] = system: Plasma; assay: Drug uptake in plasma of CD1 mouse at 200 mg/kg, po by LC/MS-MS analysis; assay type: ADME, organism-based; settings: in vivo
How it was run: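 CD1 mice gavaged at 200 mg/kg with a solution (20 mg/ml) in 90% PEG 300 / 10% 1-methyl-2-pyrrolidinone. Blood sampled predose and at 0.25, 0.5, 1, 2, 4, 8 h. Plasma analyzed by LC/MS–MS, including for a potential active metabolite.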

[19] = system: HCT-116; assay: Cytotoxicity against human HCT116 cells assessed as growth inhibition up to 10 uM after 72 hrs by MTS assay; assay type: functional, cell-based; how it was run: as §1
[20] = Lipophilicity, log P of the compound at pH <=4; assay type: physicochemical; settings: octanol/water
[21] = Cytotoxicity against human breast cancer cells assessed as growth inhibition after 72 hrs by Cell Titer Glo Assay; assay type: functional, cell-based; settings: Cancer cell lines, pooled result: one value given for 7 cell lines, strains, targets or settings
[22] = system: Plasma; assay: Drug level in CD1 mouse plasma treated with DK-520 at 200 mg/kg, po measured for 24 hrs by LC/MS-MS analysis; assay type: ADME, organism-based; settings: in vivo; how it was run: as §2
[23] = Distribution coefficient, log D of the compound at pH 7; assay type: physicochemical; settings: octanol/water

O=C(Nc1cc(Cl)cc(Cl)c1)c1cc(Cl)ccc1O
IC50 [1]: 700 nM
inhibition [2]: Active

O=C(Nc1ccccc1Cl)c1cc(Cl)ccc1O
IC50 [1]: 3050 nM
inhibition [2]: inactive

O=C(Nc1ccc([N+](=O)[O-])cc1)c1cc(Cl)ccc1O
IC50 [1]: 990 nM
inhibition [2]: Active

O=C(Nc1ccc(C(F)(F)F)cc1)c1cc(Cl)ccc1O
IC50 [3]: 670 nM
IC50 [1]: 290 nM
inhibition [2]: Active

O=c1oc2ccc(Cl)cc2c(=O)n1-c1ccc([N+](=O)[O-])cc1Cl
IC50 [1]: 370 nM

O=C(Nc1ccccc1)c1cc(Cl)ccc1O
IC50 [1]: 11800 nM
inhibition [2]: inactive

O=c1oc2ccc(Cl)cc2c(=O)n1-c1ccc(C(F)(F)F)cc1
IC50 [1]: 320 nM
inhibition [2]: Active

O=C(Nc1ccc(F)cc1)c1cc(Cl)ccc1O
IC50 [1]: 3840 nM
inhibition [2]: inactive

CCOC(=O)Oc1ccc(Cl)cc1C(=O)Nc1ccc(C(F)(F)F)cc1Cl
IC50 [3]: 510 nM
IC50 [1]: 340 nM
inhibition [2]: Active

CCCCCCCC(=O)Oc1ccc(Cl)cc1C(=O)Nc1ccc([N+](=O)[O-])cc1Cl
t1/2 [4]: 0.69 h
Activity [5]: Non-toxic
Tlast [6]: 72 h
Clast [7]: 49 ng/mL
Drug metabolism [8]: metabolite_detected
Cmax [9]: 6100 ng/mL
Tmax [10]: 0.75 h
IC50 [3]: 610 nM
AUClast [11]: 22400 ng·h/mL
IC50 [1]: 230 nM
inhibition [2]: Active
t1/2 [12]: 12.2 h
Activity [13]: Non-toxic

CS(=O)(=O)c1ccc(NC(=O)c2cc(Cl)ccc2O)c(Cl)c1
IC50 [1]: 7660 nM
inhibition [2]: inactive

O=C(c1ccccc1)c1ccc(NC(=O)c2cc(Cl)ccc2O)cc1
IC50 [1]: 15000 nM
inhibition [2]: inactive

O=C(NC(=O)c1cc(Cl)ccc1O)c1ccc(C(F)(F)F)cc1
IC50 [1]: > 12000 nM
inhibition [2]: inactive

O=C(Nc1ccc(C(F)(F)F)cc1Cl)c1cc(Cl)ccc1O
bioavailability [14]: 15%
IC50 [3]: 540 nM
IC50 [1]: 560 nM
Vd [15]: 1.1 L/kg
half-life [16]: 3.7 h
inhibition [2]: Active
clearance [17]: 39 mL/min/kg

O=C(Nc1ccc(C(F)(F)F)cc1F)c1cc(Cl)ccc1O
IC50 [1]: 550 nM
inhibition [2]: Active

O=C(Nc1ccccc1)c1ccc(NC(=O)c2cc(Cl)ccc2O)cc1
IC50 [1]: 32900 nM
inhibition [2]: inactive

O=C(Nc1c(F)cccc1F)c1cc(Cl)ccc1O
IC50 [1]: > 12000 nM

O=C(Nc1ccc(F)cc1Cl)c1cc(Cl)ccc1O
IC50 [1]: 1410 nM
inhibition [2]: Active

O=C(Nc1ccc(F)c(Cl)c1)c1cc(Cl)ccc1O
IC50 [1]: 1210 nM
inhibition [2]: Active

CC(=O)Oc1ccc(Cl)cc1C(=O)Nc1ccc(C(F)(F)F)cc1Cl
IC50 [1]: 320 nM
inhibition [2]: Active

CN(C(=O)c1cc(Cl)ccc1O)c1ccc(C(F)(F)F)cc1
IC50 [1]: > 12000 nM
inhibition [2]: inactive

O=C(NCc1ccc(C(F)(F)F)cc1)c1cc(Cl)ccc1O
IC50 [1]: 15100 nM
inhibition [2]: inactive

O=c1oc2ccc(Cl)cc2c(=O)n1-c1ccc(C(F)(F)F)cc1Cl
Drug uptake [18]: Active
IC50 [3]: 550 nM
IC50 [1]: 330 nM
inhibition [2]: Active

O=C(Nc1ccc(Cl)cc1)c1cc(Cl)ccc1O
IC50 [1]: 1300 nM
inhibition [2]: Active

O=C(Nc1ccc(F)cc1F)c1cc(Cl)ccc1O
IC50 [1]: 4020 nM
inhibition [2]: inactive

O=C(Nc1cccc(C(F)(F)F)c1)c1cc(Cl)ccc1O
IC50 [1]: 890 nM
inhibition [2]: Active

O=C(Nc1cc(Cl)ccc1O)c1ccc([N+](=O)[O-])cc1
IC50 [1]: > 12000 nM

O=C(Nc1ccc(Cl)c(Cl)c1)c1cc(Cl)ccc1O
IC50 [1]: 730 nM
inhibition [2]: Active

O=S(=O)(Nc1ccc(C(F)(F)F)cc1Cl)c1cc(Cl)ccc1O
IC50 [1]: 2570 nM
inhibition [2]: inactive

O=C(Nc1c(Cl)cccc1Cl)c1cc(Cl)ccc1O
growth inhibition (GI) [19]: inactive
IC50 [1]: > 12000 nM
inhibition [2]: inactive

O=C(Nc1cc(Cl)ccc1Cl)c1cc(Cl)ccc1O
IC50 [1]: 750 nM
inhibition [2]: Active

O=C(Nc1ccc(Cl)cc1Cl)c1cc(Cl)ccc1O
bioavailability [14]: 12%
IC50 [3]: 1180 nM
IC50 [1]: 420 nM
Vd [15]: 0.3 L/kg
half-life [16]: 2.6 h
inhibition [2]: Active
clearance [17]: 27 mL/min/kg

NC(=O)c1ccc(NC(=O)c2cc(Cl)ccc2O)cc1
IC50 [1]: > 12000 nM
inhibition [2]: inactive

O=C(Nc1cccc(Cl)c1)c1cc(Cl)ccc1O
IC50 [1]: 1650 nM
inhibition [2]: Active

O=C(Nc1ccc([N+](=O)[O-])cc1Cl)c1cc(Cl)ccc1O [NICLOSAMIDE]
Drug uptake [18]: Active
logP [20]: 5.95
bioavailability [14]: 10%
IC50 [3]: 450 nM
IC50 [1]: 340 nM
Vd [15]: 0.9 L/kg
inhibition [2]: Active
IC50 [21]: 130 nM
clearance [17]: 20 mL/min/kg
Drug metabolism [22]: metabolite_detected
logD [23]: 4.48

CC(=O)c1ccc(NC(=O)c2cc(Cl)ccc2O)cc1
IC50 [1]: 6420 nM
inhibition [2]: inactive

— ChEMBL document CHEMBL3603766, “Structure-activity studies of Wnt/β-catenin inhibition in the Niclosamide chemotype: Identification of derivatives with improved drug exposure” (Bioorg Med Chem, 2015)
